pIC50: −log10 of the molar value. Activity calls are given as the source filed them. The calls are words filed in the database; no cut-off is given here.
Key:
T98G [1] = experiment: Cytotoxicity against human T98G cells expressing mutant p53 after 48 hrs by MTT assay; format: functional, cell-based; details: for pIC50: read-out: IC50
Outline: (§1)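 MTT assay. Cells were grown in DMEM with 10% FBS and penicillin/streptomycin at 37 °C under 5% CO2, seeded at 1–2×10^3 cells/well and treated 12 h later with 1×10^-12 to 1×10^-5 M ([…] from DMSO stock, final DMSO <0.5%) for 48 h. MTT was added at 0.5 mg mL⁻¹, formazan dissolved in DMSO and read at 570 nm. IC50 is the concentration giving 50% cytotoxicity. Quadruplicates, ≥3 independent experiments.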

T98G [2] = experiment: Induction of apoptosis in human T98G cells assessed as DNA fragmentation at 1 uM after 48 hrs by DAPI staining; format: functional, cell-based
Outline: (§2)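 Cells were treated at 1 μM for 48 h, washed in PBS and fixed in 70% methanol for 30 min at room temperature. They were stained with 0.4 μg mL⁻¹ DAPI for 1 h in the dark, and nuclear condensation and fragmentation were scored by fluorescence microscopy (385–410 nm).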

MCF7 [3] = experiment: Induction of apoptosis in human MCF7 cells assessed as cell shrinkage at 1 uM after 48 hrs by DAPI staining; format: functional, cell-based
MCF7 [4] = experiment: Induction of apoptosis in human MCF7 cells assessed as DNA fragmentation at 1 uM after 48 hrs by DAPI staining; format: functional, cell-based; outline: as §2
U-87MG ATCC [5] = experiment: Induction of apoptosis in human U87 cells assessed as membrane blebbing at 1 uM after 48 hrs by DAPI staining; format: functional, cell-based
MCF7 [6] = experiment: Induction of apoptosis in human MCF7 cells assessed as chromatin condensation at 1 uM after 48 hrs by acridine orange/ethidium bromide staining-based microscopy; format: functional, cell-based
Outline: (§3)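 After 48 h at 1 μM, cells were incubated for 15 min in serum-free medium containing 1 μg mL⁻¹ acridine orange and 1 μg mL⁻¹ ethidium bromide. The medium was removed and cells imaged by inverted fluorescence microscopy (530–650 nm). Green/orange nuclear patterns and acidic cytoplasmic vacuoles were scored.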

T98G [7] = experiment: Induction of apoptosis in human T98G cells assessed as irregularities in cellular shape at 1 uM after 48 hrs by DAPI staining; format: functional, cell-based
U-87MG ATCC [8] = experiment: Induction of apoptosis in human U87 cells assessed as appearance of autophagolysosomes at 1 uM after 48 hrs by acridine orange/ethidium bromide staining-based microscopy; format: functional, cell-based; outline: as §3
MCF7 [9] = experiment: Cytotoxicity against human MCF7 cells after 48 hrs by MTT assay; format: functional, cell-based; details: for pIC50: MCF7, 48 h, read-out: IC50; outline: as §1
T98G [10] = experiment: Induction of apoptosis in human T98G cells assessed as cell shrinkage at 1 uM after 48 hrs by DAPI staining; format: functional, cell-based
MCF7 [11] = experiment: Induction of apoptosis in human MCF7 cells assessed as irregularities in cellular shape at 1 uM after 48 hrs by DAPI staining; format: functional, cell-based
T98G [12] = experiment: Induction of apoptosis in human T98G cells assessed as appearance of autophagolysosomes at 1 uM after 48 hrs by acridine orange/ethidium bromide staining-based microscopy; format: functional, cell-based; outline: as §3
MCF7 [13] = experiment: Induction of apoptosis in human MCF7 cells assessed as chromatin condensation at 1 uM after 48 hrs by DAPI staining; format: functional, cell-based; outline: as §2
[14] = (§4) Cytotoxicity against human U87 cells expressing wild-type p53 after 48 hrs by MTT assay; format: functional, cell-based, U-87MG ATCC; details: U-87 MG, read-out: IC50; outline: as §1
U-87MG ATCC [15] = experiment: as §4; format: functional, cell-based; outline: as §1
T98G [16] = experiment: Induction of apoptosis in human T98G cells assessed as chromatin condensation at 1 uM after 48 hrs by acridine orange/ethidium bromide staining-based microscopy; format: functional, cell-based; outline: as §3
U-87MG ATCC [17] = experiment: Induction of apoptosis in human U87 cells assessed as chromatin condensation at 1 uM after 48 hrs by DAPI staining; format: functional, cell-based; outline: as §2
MCF7 [18] = experiment: Induction of apoptosis in human MCF7 cells assessed as appearance of autophagolysosomes at 1 uM after 48 hrs by acridine orange/ethidium bromide staining-based microscopy; format: functional, cell-based; outline: as §3
T98G [19] = experiment: Induction of apoptosis in human T98G cells assessed as membrane blebbing at 1 uM after 48 hrs […]; format: functional, cell-based
[20] = Haemolytic activity in human RBC after 1 hr by photometry; format: ADME, cell-based; details: Erythrocyte
Outline: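 Human EDTA blood was spun at 700xg for 10 min and the erythrocytes washed three times in cold PBS pH 7.4, then resuspended in it. Cells were incubated with varying compound concentrations for 1 h at 37 °C with shaking. After centrifugation, released haemoglobin was read at 540 nm to give the IC50. Mean ± SD, n = 4.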

U-87MG ATCC [21] = experiment: Induction of apoptosis in human U87 cells assessed as cell shrinkage at 1 uM after 48 hrs by DAPI staining; format: functional, cell-based
U-87MG ATCC [22] = experiment: Induction of apoptosis in human U87 cells assessed as irregularities in cellular shape at 1 uM after 48 hrs by DAPI staining; format: functional, cell-based
U-87MG ATCC [23] = experiment: Induction of apoptosis in human U87 cells assessed as chromatin condensation at 1 uM after 48 hrs by acridine orange/ethidium bromide staining-based microscopy; format: functional, cell-based; outline: as §3
T98G [24] = experiment: Induction of apoptosis in human T98G cells assessed as chromatin condensation at 1 uM after 48 hrs by DAPI staining; format: functional, cell-based; outline: as §2
MCF7 [25] = experiment: Induction of apoptosis in human MCF7 cells assessed as membrane blebbing at 1 uM after 48 hrs by DAPI staining; format: functional, cell-based
U-87MG ATCC [26] = experiment: Induction of apoptosis in human U87 cells assessed as DNA fragmentation at 1 uM after 48 hrs by DAPI staining; format: functional, cell-based; outline: as §2

SMILES	Activity (T98G [1])	pIC50 (T98G [1])	Activity (T98G [2])	Activity (MCF7 [3])	Activity (MCF7 [4])	Activity (U-87MG ATCC [5])	Activity (MCF7 [6])	Activity (T98G [7])	Activity (U-87MG ATCC [8])	Activity (MCF7 [9])	pIC50 (MCF7 [9])	Activity (T98G [10])	Activity (MCF7 [11])	Activity (T98G [12])	Activity (MCF7 [13])	pIC50 [14]	Activity (U-87MG ATCC [15])	Activity (T98G [16])	Activity (U-87MG ATCC [17])	Activity (MCF7 [18])	also measured
CC(=NNC(=S)Nc1ccccc1I)c1ccccn1 (mixture of isomers)	Dose-dependent effect	8.09	Active	Active	Active	Active	Active	Active	Active	Dose-dependent effect	8.39	Active	Active	Active	Active	8.21	Dose-dependent effect	Active	Active	Active	Activity (T98G [19]): Active; pIC50 [20]: < 5.00; Activity (U-87MG ATCC [21]): Active; Activity (U-87MG ATCC [22]): Active; Activity (U-87MG ATCC [23]): Active; Activity (T98G [24]): Active; Activity (MCF7 [25]): Active; Activity (U-87MG ATCC [26]): Active
CC(=NNC(=S)Nc1cccc(I)c1)c1ccccn1 (mixture of isomers)	Dose-dependent effect	7.21	Active	Active	Active	Active	Active	Active	Active	Dose-dependent effect	7.35	Active	Active	Active	Active	7.08	Dose-dependent effect	Active	Active	Active	Activity (T98G [19]): Active; pIC50 [20]: < 5.00; Activity (U-87MG ATCC [21]): Active; Activity (U-87MG ATCC [22]): Active; Activity (U-87MG ATCC [23]): Active; Activity (T98G [24]): Active; Activity (MCF7 [25]): Active; Activity (U-87MG ATCC [26]): Active
CC(=NNC(=S)Nc1ccc(I)cc1)c1ccccn1 (mixture of isomers)	Dose-dependent effect	7.19	Active	Active	Active	Active	Active	Active	Active	Dose-dependent effect	8.18	Active	Active	Active	Active	7.23	Dose-dependent effect	Active	Active	Active	Activity (T98G [19]): Active; pIC50 [20]: < 5.00; Activity (U-87MG ATCC [21]): Active; Activity (U-87MG ATCC [22]): Active; Activity (U-87MG ATCC [23]): Active; Activity (T98G [24]): Active; Activity (MCF7 [25]): Active; Activity (U-87MG ATCC [26]): Active
CC(=NNC(=S)Nc1ccccc1[N+](=O)[O-])c1ccccn1 (mixture of isomers)	Dose-dependent effect	8.18	Active	Active	Active	Active	Active	Active	Active	Dose-dependent effect	8.24	Active	Active	Active	Active	8.37	Dose-dependent effect	Active	Active	Active	Activity (T98G [19]): Active; pIC50 [20]: < 5.00; Activity (U-87MG ATCC [21]): Active; Activity (U-87MG ATCC [22]): Active; Activity (U-87MG ATCC [23]): Active; Activity (T98G [24]): Active; Activity (MCF7 [25]): Active; Activity (U-87MG ATCC [26]): Active
CC(=NNC(=S)Nc1cccc([N+](=O)[O-])c1)c1ccccn1 (mixture of isomers)	Dose-dependent effect	6.85	Active	Active	Active	Active	Active	Active	Active	Dose-dependent effect	7.42	Active	Active	Active	Active	7.16	Dose-dependent effect	Active	Active	Active	Activity (T98G [19]): Active; pIC50 [20]: < 5.00; Activity (U-87MG ATCC [21]): Active; Activity (U-87MG ATCC [22]): Active; Activity (U-87MG ATCC [23]): Active; Activity (T98G [24]): Active; Activity (MCF7 [25]): Active; Activity (U-87MG ATCC [26]): Active
